Tests used:
Mus musculus [1] = test: Antitumor activity against ip implanted P388 leukemia in mouse after ip administration of 1.25 mg/kg for 5 days expressed as increase in mean life span; format: functional; details: 120 h, route intraperitoneal
Procedure, shortened: (§1)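 Saline-dissolved drug was given ip daily for 5 consecutive days, beginning 24 h post-transplant. ILS % was calculated from treated vs control mean survival time over an 80-day observation period.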

Mus musculus [2] = test: Antitumor activity against ip implanted L1210 leukemia in mouse after ip administration of 30 mg/kg for 5 days expressed as increase in mean life span; format: functional; details: route intraperitoneal, 30 mg/kg
Procedure, shortened: (§2)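 Drug was dissolved in 0.9% NaCl, diluted just before use and given ip once daily for 5 consecutive days, starting 24 h after transplant. ILS % = mean survival time of treated vs control mice, observed for 80 days.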

Mus musculus [3] = test: Effect on ip implanted syngeneic B16 melanoma by ip administration for 9 days at 10 mg/kg was measured as increase in mean life span; details: 216 h
Mus musculus [4] = test: Antitumor activity against ip implanted L1210 leukemia in mouse after ip administration of 20 mg/kg for 5 days expressed as increase in mean life span; format: functional; details: 120 h, route intraperitoneal; procedure, shortened: as §2
Mus musculus [5] = test: Antitumor activity against ip implanted P388 leukemia in mouse after ip administration of 20 mg/kg for 5 days expressed as increase in mean life span; format: functional; details: 120 h, route intraperitoneal; procedure, shortened: as §1
Mus musculus [6] = test: Antitumor activity against ip implanted P388 leukemia in mouse after iv administration of 4 mg/kg for 5 days expressed as increase in mean life span; details: 120 h
Mus musculus [7] = test: Antitumor activity against ip implanted P388 leukemia in mouse after ip administration of 40 mg/kg for 5 days expressed as increase in mean life span; format: functional; details: 120 h, route intraperitoneal; procedure, shortened: as §1
Mus musculus [8] = test: Effect on ip implanted syngeneic B16 melanoma by ip administration of 30 mg/kg for 9 days measured as increase in mean life span; details: 216 h
Mus musculus [9] = test: Number of survivors out of 6 ip implanted L1210 leukemia mouse, tested after 80 days at 30 mg/kg; format: functional; details: route intraperitoneal, 30 mg/kg
Procedure, shortened: (§3)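 Female BDF1 mice implanted ip with ascitic fluid holding 10^5 L1210 cells. Saline-dissolved drug given ip daily on days 1-5, starting 24 h after implant. Six mice per dose group, followed 80 days. Survivors/total counted at day 80; ILS % from mean survival time vs controls.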

Mus musculus [10] = test: Inhibition of sc implanted syngeneic colon 38 carcinoma by ip administration at 40 mg/kg on 1, 3, 5, 7, 9 days measured as inhibition ratio; format: functional; details: route subcutaneous
Procedure, shortened: (§4)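 Tumor homogenate (70 mg) implanted into the axillary region of female BDF1 mice. Drug dissolved in 0.9% NaCl and diluted with saline just before use, then given ip on days 1, 3, 5, 7 and 9. Tumor length and width were measured by caliper on day 20 after inoculation and converted to estimated weight. Result reported as treated vs control tumor weight, T/C %.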

Mus musculus [11] = test: Effect on ip implanted syngeneic B16 melanoma by ip administration of 20 mg/kg for 9 days measured as increase in mean life span; details: 216 h
Mus musculus [12] = test: Antitumor activity against ip implanted P388 leukemia in mouse after iv administration of 8 mg/kg for 5 days expressed as increase in mean life span; details: 120 h
Mus musculus [13] = test: Effect on ip implanted syngeneic B16 melanoma by ip administration for 9 days at 5 mg/kg was measured as increase in mean life span; details: 216 h
Mus musculus [14] = test: Number of survivors out of 6 ip implanted P388 leukemia in mouse after ip administration of 20 mg/kg after 80 days; format: functional; details: route intraperitoneal
Procedure, shortened: (§5)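 P388 leukemia, 10^6 ascitic cells implanted ip in female BDF1 mice. Drug in saline given ip for 5 consecutive days from 24 h after transplant. Groups of six per dose level. Survivors/total recorded at the 80-day end of observation; ILS % from treated/control mean survival time.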

Mus musculus [15] = test: Antitumor activity against ip implanted L1210 leukemia in mouse after iv administration of 2 mg/kg for 5 days expressed as increase in mean life span; details: 120 h
Mus musculus [16] = test: Antitumor activity against ip implanted L1210 leukemia in mouse after iv administration of 4 mg/kg for 5 days expressed as increase in mean life span; details: 120 h
Mus musculus [17] = test: Antitumor activity against ip implanted P388 leukemia in mouse after ip administration of 10 mg/kg for 5 days expressed as increase in mean life span; format: functional; details: 120 h, route intraperitoneal; procedure, shortened: as §1
Mus musculus [18] = test: Antitumor activity against ip implanted L1210 leukemia in mouse after ip administration of 10 mg/kg for 5 days expressed as increase in mean life span; format: functional; details: Mus musculus, L1210, ip, 120 h, route intraperitoneal; procedure, shortened: as §2
Mus musculus [19] = test: Number of survivors out of 6 ip implanted L1210 leukemia in mouse after ip administration of 80 mg/kg after 80 days; format: functional; details: route intraperitoneal; procedure, shortened: as §3
Mus musculus [20] = test: Antitumor activity against ip implanted P388 leukemia in mouse after ip administration of 80 mg/kg for 5 days expressed as increase in mean life span; format: functional; details: 120 h, route intraperitoneal; procedure, shortened: as §1
Mus musculus [21] = test: Number of survivors out of 6 ip implanted P388 leukemia in mouse after ip administration of 10 mg/kg after 80 days; format: functional; details: route intraperitoneal; procedure, shortened: as §5
Mus musculus [22] = test: Number of survivors out of 6 ip implanted L1210 leukemia in mouse after ip administration of 40 mg/kg after 80 days; format: functional; details: route intraperitoneal; procedure, shortened: as §3
Mus musculus [23] = test: Antitumor activity against ip implanted P388 leukemia in mouse after ip administration of 5 mg/kg for 5 days expressed as increase in mean life span; format: functional; details: 120 h, route intraperitoneal; procedure, shortened: as §1
Mus musculus [24] = test: Number of survivors out of 6 ip implanted P388 leukemia in mouse after ip administration of 40 mg/kg after 80 days; format: functional; details: route intraperitoneal; procedure, shortened: as §5
Mus musculus [25] = test: Number of survivors out of 6 ip implanted P388 leukemia in mouse after ip administration of 80 mg/kg after 80 days; format: functional; details: route intraperitoneal; procedure, shortened: as §5
Mus musculus [26] = test: Inhibition of sc implanted syngeneic colon 38 carcinoma by ip administration at 60 mg/kg on 1, 3, 5, 7, 9 days measured as inhibition ratio; format: functional; details: route subcutaneous; procedure, shortened: as §4
Mus musculus [27] = test: Inhibition of sc implanted syngeneic colon 38 carcinoma by ip administration at 80 mg/kg on 1, 3, 5, 7, 9 days measured as inhibition ratio; format: functional; details: route subcutaneous; procedure, shortened: as §4
Mus musculus [28] = test: Antitumor activity against ip implanted L1210 leukemia in mouse after ip administration of 40 mg/kg for 5 days expressed as increase in mean life span; format: functional; details: 120 h, route intraperitoneal; procedure, shortened: as §2
Mus musculus [29] = test: Antitumor activity against ip implanted L1210 leukemia in mouse after ip administration of 1.25 mg/kg for 5 days expressed as increase in mean life span; format: functional; details: 120 h, route intraperitoneal; procedure, shortened: as §2
Mus musculus [30] = test: Inhibition of sc implanted syngeneic colon 38 carcinoma by ip administration at 30 mg/kg on 1, 3, 5, 7, 9 days measured as inhibition ratio; format: functional; details: route intraperitoneal; procedure, shortened: as §4
Mus musculus [31] = test: Antitumor activity against ip implanted L1210 leukemia in mouse after ip administration of 5 mg/kg for 5 days expressed as increase in mean life span; format: functional; details: Mus musculus, L1210, ip, 120 h, route intraperitoneal; procedure, shortened: as §2
Mus musculus [32] = test: Number of survivors out of 6 ip implanted L1210 leukemia in mouse after ip administration of 20 mg/kg after 80 days; format: functional; details: route intraperitoneal; procedure, shortened: as §3
Mus musculus [33] = test: Antitumor activity against ip implanted L1210 leukemia in mouse after ip administration of 2.5 mg/kg for 5 days expressed as increase in mean life span; format: functional; details: 120 h, route intraperitoneal; procedure, shortened: as §2
Mus musculus [34] = test: Inhibition of sc implanted syngeneic colon 38 carcinoma by ip administration at 2.5 mg/kg on 1, 3, 5, 7, 9 days measured as inhibition ratio; format: functional; details: route subcutaneous; procedure, shortened: as §4
Mus musculus [35] = test: Antitumor activity against ip implanted L1210 leukemia in mouse after iv administration of 2.5 mg/kg for 5 days expressed as increase in mean life span; details: 120 h
Mus musculus [36] = test: Antitumor activity against ip implanted P388 leukemia in mouse after iv administration of 2.5 mg/kg for 5 days expressed as increase in mean life span; details: 120 h
Mus musculus [37] = test: Effect on ip implanted syngeneic B16 melanoma by ip administration for 9 days at 2.5 mg/kg was measured as increase in mean life span; details: 216 h
Mus musculus [38] = test: Number of survivors out of 6 ip implanted P388 leukemia in mouse after ip administration of 2.5 mg/kg after 80 days; format: functional; details: route intraperitoneal; procedure, shortened: as §5
Mus musculus [39] = test: Antitumor activity against ip implanted P388 leukemia in mouse after ip administration of 2.5 mg/kg for 5 days expressed as increase in mean life span; format: functional; details: 120 h, route intraperitoneal; procedure, shortened: as §1
Mus musculus [40] = test: Antitumor activity against ip implanted syngeneic P388 leukemia in mouse after ip administration of 60 mg/kg for 5 days expressed as increase in mean life span; format: functional; details: 120 h, route intraperitoneal; procedure, shortened: as §1
Mus musculus [41] = test: Antitumor activity against ip implanted L1210 leukemia in mouse after ip administration of 120 mg/kg for 5 days expressed as increase in mean life span; format: functional; details: 120 h, route intraperitoneal; procedure, shortened: as §2

For Cc1c2cc[n+]([C@H]3O[C@@H](C)[C@@H](O)[C@@H](O)[C@@H]3O)cc2c(C)c2c1[nH]c1ccc(O)cc12.[Br-] (stereo in doubt; 56), the ILS at 1.25 mg/kg (Mus musculus [1]) was 85%, the ILS (Mus musculus [2]) was greater than 693% and the ILS at 10 mg/kg (Mus musculus [3]) was 62%. The ILS at 20 mg/kg (Mus musculus [4]) was greater than 248%, the ILS at 20 mg/kg (Mus musculus [5]) was greater than 677% and the ILS at 4 mg/kg (Mus musculus [6]) was 63%. The ILS at 40 mg/kg (Mus musculus [7]) was greater than 789%, the ILS at 30 mg/kg (Mus musculus [8]) was 58% and the Cures (Mus musculus [9]) was 4. It also gave a T/C (Mus musculus [10]) of 19%, an ILS at 20 mg/kg (Mus musculus [11]) of 81% and an ILS at 8 mg/kg (Mus musculus [12]) of 76%. For the same compound, the ILS at 5 mg/kg (Mus musculus [13]) was 50%, the Cures (Mus musculus [14]) was 5 and the ILS at 2 mg/kg (Mus musculus [15]) was 9%. For the same compound, the ILS at 4 mg/kg (Mus musculus [16]) was 38%, the ILS at 10 mg/kg (Mus musculus [17]) was greater than 341% and the ILS at 10 mg/kg (Mus musculus [18]) was 107%. For the same compound, the Cures (Mus musculus [19]) was 6, the ILS at 80 mg/kg (Mus musculus [20]) was greater than 513% and the Cures (Mus musculus [21]) was 2. For the same compound, the Cures (Mus musculus [22]) was 4, the ILS at 5 mg/kg (Mus musculus [23]) was 109% and the Cures (Mus musculus [24]) was 6. It also gave a Cures (Mus musculus [25]) of 4, a T/C (Mus musculus [26]) of 3% and a T/C (Mus musculus [27]) of 2%. The ILS at 40 mg/kg (Mus musculus [28]) was greater than 712%, the ILS at 1.25 mg/kg (Mus musculus [29]) was 56% and the T/C (Mus musculus [30]) was 52%. For the same compound, the ILS at 5 mg/kg (Mus musculus [31]) was 67% and the Cures (Mus musculus [32]) was 1.

Work on COc1cccc2c1C(=O)c1c(O)c3c(c(O)c1C2=O)C[C@@](O)(C(=O)CO)C[C@@H]3O[C@H]1C[C@H](N)[C@H](O)[C@H](C)O1 [DOXORUBICIN] yielded an ILS at 2.5 mg/kg (Mus musculus [33]) of 90%, a T/C (Mus musculus [34]) of 31% and an ILS at 2.5 mg/kg (Mus musculus [35]) of 30%. The ILS at 2.5 mg/kg (Mus musculus [36]) was 65%, the ILS at 2.5 mg/kg (Mus musculus [37]) was greater than 257% and the Cures (Mus musculus [38]) was 5. It also gave an ILS at 2.5 mg/kg (Mus musculus [39]) greater than 675%.

Work on Cc1c2ccncc2c(C)c2c1[nH]c1ccccc12 [ELLIPTECINE] yielded an ILS at 60 mg/kg (Mus musculus [40]) of 139% and an ILS at 120 mg/kg (Mus musculus [41]) of 128%.

Reference: ChEMBL document CHEMBL1124260, “Synthesis and antitumor activity of quaternary ellipticine glycosides, a series of novel and highly active antitumor agents” (1988)
